In ChEMBL document CHEMBL2040727, “Substituted thiazoles VI. Synthesis and antitumor activity of new 2-acetamido- and 2 or 3-propanamido-thiazole analogs” (2012):

How the values were obtained:
Assay type in all cases: functional
[1] = system: K562; assay: Growth inhibition of human K562 cells at 10 uM after 48 hrs by coulter counter analysis; conditions: K562, 48 h, read-out: GI
How it was run: (§1)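 Single-dose NCI 60-line panel screen of test compounds. Cells grown in RPMI 1640 with 10% FBS. Compounds dissolved in DMSO, then diluted in phosphate buffer saline (final DMSO below 1%). Wells run in duplicate at 6 × 10⁴ cells/ml. Controls held PBS and DMSO at matching dilutions. Incubation 48 h at 37 °C under humidified 5% CO2. Cells diluted tenfold in saline and counted by Coulter counter. Percent growth inhibition taken from mean-graph of treated-cell growth.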

[2] = system: A549; assay: Growth inhibition of human A549/ATCC cells at 10 uM after 48 hrs by coulter counter analysis; conditions: A549, 48 h, read-out: GI; how it was run: as §1
[3] = system: EKVX; assay: Growth inhibition of human EKVX cells at 10 uM after 48 hrs by coulter counter analysis; conditions: read-out: GI; how it was run: as §1
[4] = system: HOP-62; assay: Growth inhibition of human HOP62 cells at 10 uM after 48 hrs by coulter counter analysis; conditions: HOP-62, 48 h, read-out: GI; how it was run: as §1
[5] = system: HOP-92; assay: Growth inhibition of human HOP92 cells at 10 uM after 48 hrs by coulter counter analysis; conditions: HOP-92, 48 h, read-out: GI; how it was run: as §1
[6] = system: NCI-H226; assay: Growth inhibition of human NCI-H226 cells at 10 uM after 48 hrs by coulter counter analysis; conditions: NCI-H226, 48 h, read-out: GI; how it was run: as §1
[7] = system: NCI-H460; assay: Growth inhibition of human NCI-H460 cells at 10 uM after 48 hrs by coulter counter analysis; conditions: NCI-H460, 48 h, read-out: GI; how it was run: as §1
[8] = system: NCI-H522; assay: Growth inhibition of human NCI-H522 cells at 10 uM after 48 hrs by coulter counter analysis; conditions: NCI-H522, 48 h, read-out: GI; how it was run: as §1
[9] = system: HCC 2998; assay: Growth inhibition of human HCC2998 cells at 10 uM after 48 hrs by coulter counter analysis; conditions: HCC 2998, 48 h, read-out: GI; how it was run: as §1
[10] = system: HT-29; assay: Growth inhibition of human HT-29 cells at 10 uM after 48 hrs by coulter counter analysis; conditions: HT-29, 48 h, read-out: GI; how it was run: as §1
[11] = system: KM12; assay: Growth inhibition of human KM12 cells at 10 uM after 48 hrs by coulter counter analysis; conditions: KM12, 48 h, read-out: GI; how it was run: as §1
[12] = system: SF-539; assay: Growth inhibition of human SF539 cells at 10 uM after 48 hrs by coulter counter analysis; conditions: SF-539, 48 h, read-out: GI; how it was run: as §1
[13] = system: SNB-19; assay: Growth inhibition of human SNB19 cells at 10 uM after 48 hrs by coulter counter analysis; conditions: SNB-19, 48 h, read-out: GI; how it was run: as §1
[14] = system: SNB-75; assay: Growth inhibition of human SNB75 cells at 10 uM after 48 hrs by coulter counter analysis; conditions: SNB-75, 48 h, read-out: GI
How it was run: (§2)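 Single-dose screen in the NCI 60 cell line panel. Cells grown in RPMI 1640 with 10% FBS. Compounds dissolved in DMSO and diluted in phosphate buffered saline, final DMSO under 1%. Duplicate wells seeded from culture at 6 × 10⁴ cells/ml. Incubated 48 h at 37 °C, humidified, 5% CO2. Cells diluted tenfold in saline and Coulter-counted. Percent growth inhibition computed against PBS/DMSO controls.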

[15] = system: LOX IMVI; assay: Growth inhibition of human LOXIMVI cells at 10 uM after 48 hrs by coulter counter analysis; conditions: read-out: GI; how it was run: as §1
[16] = system: MDA-MB-435; assay: Growth inhibition of human MDA-MB-435 cells at 10 uM after 48 hrs by coulter counter analysis; conditions: MDA-MB-435, 48 h, read-out: GI; how it was run: as §1
[17] = system: SK-MEL-2; assay: Growth inhibition of human SK-MEL-2 cells at 10 uM after 48 hrs by coulter counter analysis; conditions: SK-MEL-2, 48 h, read-out: GI; how it was run: as §1
[18] = system: SK-MEL-28; assay: Growth inhibition of human SK-MEL-28 cells at 10 uM after 48 hrs by coulter counter analysis; conditions: SK-MEL-28, 48 h, read-out: GI; how it was run: as §1
[19] = system: SK-MEL-5; assay: Growth inhibition of human SK-MEL-5 cells at 10 uM after 48 hrs by coulter counter analysis; conditions: SK-MEL-5, 48 h, read-out: GI; how it was run: as §1
[20] = system: OVCAR-3; assay: Growth inhibition of human OVCAR3 cells at 10 uM after 48 hrs by coulter counter analysis; conditions: OVCAR-3, 48 h, read-out: GI; how it was run: as §1
[21] = system: OVCAR-4; assay: Growth inhibition of human OVCAR4 cells at 10 uM after 48 hrs by coulter counter analysis; conditions: OVCAR-4, 48 h, read-out: GI; how it was run: as §1
[22] = system: OVCAR-5; assay: Growth inhibition of human OVCAR5 cells at 10 uM after 48 hrs by coulter counter analysis; conditions: OVCAR-5, 48 h, read-out: GI; how it was run: as §1
[23] = system: OVCAR-8; assay: Growth inhibition of human OVCAR8 cells at 10 uM after 48 hrs by coulter counter analysis; conditions: OVCAR-8, 48 h, read-out: GI; how it was run: as §1
[24] = Growth inhibition of human NCI-ADR-RES cells at 10 uM after 48 hrs by coulter counter analysis; conditions: read-out: GI; how it was run: as §1
[25] = system: 786-0; assay: Growth inhibition of human 786-0 cells at 10 uM after 48 hrs by coulter counter analysis; conditions: 786-0, 48 h, read-out: GI; how it was run: as §1
[26] = system: A498; assay: Growth inhibition of human A498 cells at 10 uM after 48 hrs by coulter counter analysis; conditions: A498, 48 h, read-out: GI; how it was run: as §1
[27] = system: ACHN; assay: Growth inhibition of human ACHN cells at 10 uM after 48 hrs by coulter counter analysis; conditions: read-out: GI; how it was run: as §1
[28] = system: CAKI-1; assay: Growth inhibition of human Caki1 cells at 10 uM after 48 hrs by coulter counter analysis; conditions: CAKI-1, 48 h, read-out: GI; how it was run: as §1
[29] = system: SN12C; assay: Growth inhibition of human SN12C cells at 10 uM after 48 hrs by coulter counter analysis; conditions: read-out: GI; how it was run: as §1
[30] = system: UO-31; assay: Growth inhibition of human UO31 cells at 10 uM after 48 hrs by coulter counter analysis; conditions: UO-31, 48 h, read-out: GI; how it was run: as §2
[31] = system: MDA-MB-231; assay: Growth inhibition of human MDA-MB-231 cells at 10 uM after 48 hrs by coulter counter analysis; conditions: MDA-MB-231, 48 h, read-out: GI; how it was run: as §1
[32] = system: BT-549; assay: Growth inhibition of human BT549 cells at 10 uM after 48 hrs by coulter counter analysis; conditions: BT-549, 48 h, read-out: GI; how it was run: as §1
[33] = system: T47D; assay: Growth inhibition of human T47D cells at 10 uM after 48 hrs by coulter counter analysis; conditions: read-out: GI; how it was run: as §2
[34] = system: MDA-MB-468; assay: Growth inhibition of human MDA-MB-468 cells at 10 uM after 48 hrs by coulter counter analysis; conditions: MDA-MB-468, 48 h, read-out: GI; how it was run: as §1

Row | SMILES | inhibition of growth at 10 µM [1] [%] | inhibition of growth at 10 µM [2] [%] | inhibition of growth at 10 µM [3] [%] | inhibition of growth at 10 µM [4] [%] | inhibition of growth at 10 µM [5] [%] | inhibition of growth at 10 µM [6] [%] | inhibition of growth at 10 µM [7] [%] | inhibition of growth at 10 µM [8] [%] | inhibition of growth at 10 µM [9] [%] | inhibition of growth at 10 µM [10] [%] | inhibition of growth at 10 µM [11] [%] | inhibition of growth at 10 µM [12] [%] | inhibition of growth at 10 µM [13] [%] | inhibition of growth at 10 µM [14] [%] | inhibition of growth at 10 µM [15] [%] | inhibition of growth at 10 µM [16] [%] | inhibition of growth at 10 µM [17] [%] | inhibition of growth at 10 µM [18] [%] | inhibition of growth at 10 µM [19] [%] | inhibition of growth at 10 µM [20] [%] | other results
1 | Cc1csc(NC(=O)C(C)N2CCN(C)CC2)n1 (configuration not stated) | < 10 | < 10 | < 10 | 10.9 | < 10 | < 10 | < 10 | 66.3 | < 10 | < 10 | < 10 | < 10 | < 10 | < 10 | 46.4 | 11.2 | < 10 | < 10 | 11.3 | < 10 | inhibition of growth at 10 µM [21]: 16.2%; inhibition of growth at 10 µM [22]: < 10%; inhibition of growth at 10 µM [23]: < 10%; inhibition of growth at 10 µM [24]: < 10%; inhibition of growth at 10 µM [25]: < 10%; inhibition of growth at 10 µM [26]: < 10%; inhibition of growth at 10 µM [27]: < 10%; inhibition of growth at 10 µM [28]: < 10%; inhibition of growth at 10 µM [29]: 11.5%; inhibition of growth at 10 µM [30]: < 10%; inhibition of growth at 10 µM [31]: 13.3%; inhibition of growth at 10 µM [32]: 13.3%; inhibition of growth at 10 µM [33]: < 10%; inhibition of growth at 10 µM [34]: 11.1%
2 | CC(C(=O)Nc1nccs1)N1CCN(c2ccccc2)CC1 (configuration not stated) | < 10 | < 10 | < 10 | < 10 | < 10 | < 10 | < 10 | < 10 | < 10 | < 10 | < 10 | < 10 | < 10 | < 10 | < 10 | < 10 | < 10 | < 10 | < 10 | < 10 | inhibition of growth at 10 µM [21]: < 10%; inhibition of growth at 10 µM [22]: < 10%; inhibition of growth at 10 µM [23]: < 10%; inhibition of growth at 10 µM [24]: < 10%; inhibition of growth at 10 µM [25]: < 10%; inhibition of growth at 10 µM [26]: < 10%; inhibition of growth at 10 µM [27]: < 10%; inhibition of growth at 10 µM [28]: < 10%; inhibition of growth at 10 µM [29]: < 10%; inhibition of growth at 10 µM [30]: < 10%; inhibition of growth at 10 µM [31]: < 10%; inhibition of growth at 10 µM [32]: < 10%; inhibition of growth at 10 µM [33]: < 10%; inhibition of growth at 10 µM [34]: < 10%
3 | Cc1csc(NC(=O)C(C)N2CCN(c3ccccc3)CC2)n1 (configuration not stated) | < 10 | < 10 | < 10 | < 10 | < 10 | 11.7 | < 10 | < 10 | < 10 | < 10 | < 10 | < 10 | < 10 | 24 | < 10 | < 10 | < 10 | < 10 | < 10 | < 10 | inhibition of growth at 10 µM [21]: < 10%; inhibition of growth at 10 µM [22]: < 10%; inhibition of growth at 10 µM [23]: < 10%; inhibition of growth at 10 µM [24]: < 10%; inhibition of growth at 10 µM [25]: < 10%; inhibition of growth at 10 µM [26]: < 10%; inhibition of growth at 10 µM [27]: < 10%; inhibition of growth at 10 µM [28]: < 10%; inhibition of growth at 10 µM [29]: < 10%; inhibition of growth at 10 µM [30]: 17.9%; inhibition of growth at 10 µM [31]: < 10%; inhibition of growth at 10 µM [32]: < 10%; inhibition of growth at 10 µM [33]: < 10%; inhibition of growth at 10 µM [34]: < 10%
